Source: ChEMBL document CHEMBL1123145, “Synthesis of pyrrolizidine alkaloids indicine, intermedine, lycopsamine, and analogues and their N-oxides. Potential antitumor agents” (1985)

Legend:
Assay type in all cases: functional, Mus musculus
[1] = tested on: P388; experiment: Weight difference observed in survivors treated for antitumor activity against P388 Lymphocytic Leukemia system at a dose of 96 mg/kg
[2] = tested on: P388; experiment: Survival rate of the animals determined for antitumor activity against P388 Lymphocytic Leukemia system at a dose of 192 mg/kg
[3] = tested on: P388; experiment: Number of Survivors determined for antitumor activity against P388 Lymphocytic Leukemia system on day 5 at a dose of 24 mg/kg (6 out of 6)
[4] = tested on: P388; experiment: Weight difference observed in survivors treated for antitumor activity against P388 Lymphocytic Leukemia system at a dose of 24 mg/kg
[5] = tested on: P388; experiment: Number of Survivors determined for antitumor activity against P388 Lymphocytic Leukemia system on day 5 at a dose of 192 mg/kg (6 out of 6)
[6] = tested on: P388; experiment: Number of Survivors determined for antitumor activity against P388 Lymphocytic Leukemia system on day 5 at a dose of 48 mg/kg (6 out of 6)
[7] = tested on: P388; experiment: Weight difference observed in survivors treated for antitumor activity against P388 Lymphocytic Leukemia system at a dose of 192 mg/kg
[8] = tested on: P388; experiment: Survival rate of the animals determined for antitumor activity against P388 Lymphocytic Leukemia system at a dose of 24 mg/kg
[9] = tested on: P388; experiment: Weight difference observed in survivors treated for antitumor activity against P388 Lymphocytic Leukemia system at a dose of 48 mg/kg
[10] = tested on: P388; experiment: Survival rate of the animals determined for antitumor activity against P388 Lymphocytic Leukemia system at a dose of 48 mg/kg
[11] = tested on: P388; experiment: Number of Survivors determined for antitumor activity against P388 Lymphocytic Leukemia system on day 5 at a dose of 96 mg/kg(6 out of 6)
[12] = tested on: P388; experiment: Survival rate of the animals determined for antitumor activity against P388 Lymphocytic Leukemia system at a dose of 96 mg/kg
[13] = tested on: P388; experiment: Weight difference observed in survivors treated for antitumor activity against P388 Lymphocytic Leukemia system at a dose of 1600 mg/kg (Group III)
In short: (§1)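 P388 lymphocytic leukemia screen run in separate test groups (I–IV). Each group includes its own indicine N-oxide internal control, listed as the group's first entry. Survival and survivor weight change are read against that control. Material was limited, so some analogues were screened up to about 200 mg/kg maximum.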

[14] = tested on: P388; experiment: Weight difference observed in survivors treated for antitumor activity against P388 Lymphocytic Leukemia system at a dose of 1600 mg/kg (Group IV); in short: as §1
[15] = tested on: P388; experiment: Survival rate of the animals determined for antitumor activity against P388 Lymphocytic Leukemia system at a dose of 800 mg/kg (Group I); in short: as §1
[16] = tested on: P388; experiment: Survival rate of the animals determined for antitumor activity against P388 Lymphocytic Leukemia system at a dose of 1600 mg/kg (Group II)
[17] = tested on: P388; experiment: Survival rate of the animals determined for antitumor activity against P388 Lymphocytic Leukemia system at a dose of 200 mg/kg (Group I)
[18] = tested on: P388; experiment: Weight difference observed in survivors treated for antitumor activity against P388 Lymphocytic Leukemia system at a dose of 800 mg/kg (Group II)
[19] = tested on: P388; experiment: Survival rate of the animals determined for antitumor activity against P388 Lymphocytic Leukemia system at a dose of 200 mg/kg (Group II); in short: as §1
[20] = tested on: P388; experiment: Weight difference observed in survivors treated for antitumor activity against P388 Lymphocytic Leukemia system at a dose of 800 mg/kg (Group III)
[21] = tested on: P388; experiment: Survival rate of the animals determined for antitumor activity against P388 Lymphocytic Leukemia system at a dose of 1600 mg/kg (Group I)
[22] = tested on: P388; experiment: Number of Survivors determined for antitumor activity against P388 Lymphocytic Leukemia system on day 5 at a dose of 400 mg/kg (Group IV)(6 out of 6)
[23] = tested on: P388; experiment: Number of Survivors determined for antitumor activity against P388 Lymphocytic Leukemia system on day 5 at a dose of 200 mg/kg (Group II)(6 out of 6)
[24] = tested on: P388; experiment: Number of Survivors determined for antitumor activity against P388 Lymphocytic Leukemia system on day 5 at a dose of 1600 mg/kg (Group I) (6 out of 6)
[25] = tested on: P388; experiment: Survival rate of the animals determined for antitumor activity against P388 Lymphocytic Leukemia system at a dose of 800 mg/kg (Group II); in short: as §1
[26] = tested on: P388; experiment: Weight difference observed in survivors treated for antitumor activity against P388 Lymphocytic Leukemia system at a dose of 200 mg/kg (Group IV); in short: as §1
[27] = tested on: P388; experiment: Weight difference observed in survivors treated for antitumor activity against P388 Lymphocytic Leukemia system at a dose of 1600 mg/kg (Group I); in short: as §1
[28] = tested on: P388; experiment: Number of Survivors determined for antitumor activity against P388 Lymphocytic Leukemia system on day 5 at a dose of 200 mg/kg (Group IV)(6 out of 6)
[29] = tested on: P388; experiment: Survival rate of the animals determined for antitumor activity against P388 Lymphocytic Leukemia system at a dose of 400 mg/kg (Group I); in short: as §1
[30] = tested on: P388; experiment: Survival rate of the animals determined for antitumor activity against P388 Lymphocytic Leukemia system at a dose of 200 mg/kg (Group IV); in short: as §1
[31] = tested on: P388; experiment: Number of Survivors determined for antitumor activity against P388 Lymphocytic Leukemia system on day 5 at a dose of 200 mg/kg (Group I)(6 out of 6)
[32] = tested on: P388; experiment: Number of Survivors determined for antitumor activity against P388 Lymphocytic Leukemia system on day 5 at a dose of 200 mg/kg (Group III)(6 out of 6)
[33] = tested on: P388; experiment: Number of Survivors determined for antitumor activity against P388 Lymphocytic Leukemia system on day 5 at a dose of 1600 mg/kg (Group II)(6 out of 6)
[34] = tested on: P388; experiment: Number of Survivors determined for antitumor activity against P388 Lymphocytic Leukemia system on day 5 at a dose of 800 mg/kg (Group III)(6 out of 6)
[35] = tested on: P388; experiment: Survival rate of the animals determined for antitumor activity against P388 Lymphocytic Leukemia system at a dose of 400 mg/kg (Group IV); in short: as §1
[36] = tested on: P388; experiment: Survival rate of the animals determined for antitumor activity against P388 Lymphocytic Leukemia system at a dose of 800 mg/kg (Group IV); in short: as §1
[37] = tested on: P388; experiment: Survival rate of the animals determined for antitumor activity against P388 Lymphocytic Leukemia system at a dose of 400 mg/kg (Group III); in short: as §1
[38] = tested on: P388; experiment: Number of Survivors determined for antitumor activity against P388 Lymphocytic Leukemia system on day 5 at a dose of 400 mg/kg (Group III)(6 out of 6)
[39] = tested on: P388; experiment: Weight difference observed in survivors treated for antitumor activity against P388 Lymphocytic Leukemia system at a dose of 200 mg/kg (Group II); in short: as §1
[40] = tested on: P388; experiment: Weight difference observed in survivors treated for antitumor activity against P388 Lymphocytic Leukemia system at a dose of 200 mg/kg (Group I); in short: as §1
[41] = tested on: P388; experiment: Weight difference observed in survivors treated for antitumor activity against P388 Lymphocytic Leukemia system at a dose of 200 mg/kg (Group III); in short: as §1
[42] = tested on: P388; experiment: Survival rate of the animals determined for antitumor activity against P388 Lymphocytic Leukemia system at a dose of 400 mg/kg (Group II); in short: as §1
[43] = tested on: P388; experiment: Weight difference observed in survivors treated for antitumor activity against P388 Lymphocytic Leukemia system at a dose of 1600 mg/kg (Group II); in short: as §1
[44] = tested on: P388; experiment: Weight difference observed in survivors treated for antitumor activity against P388 Lymphocytic Leukemia system at a dose of 400 mg/kg (Group II); in short: as §1
[45] = tested on: P388; experiment: Number of Survivors determined for antitumor activity against P388 Lymphocytic Leukemia system on day 5 at a dose of 400 mg/kg (Group I)(6 out of 6)
[46] = tested on: P388; experiment: Number of Survivors determined for antitumor activity against P388 Lymphocytic Leukemia system on day 5 at a dose of 1600 mg/kg (Group III)(5 out of 6)
[47] = tested on: P388; experiment: Survival rate of the animals determined for antitumor activity against P388 Lymphocytic Leukemia system at a dose of 800 mg/kg (Group III); in short: as §1
[48] = tested on: P388; experiment: Number of Survivors determined for antitumor activity against P388 Lymphocytic Leukemia system on day 5 at a dose of 800 mg/kg (Group IV)(6 out of 6)
[49] = tested on: P388; experiment: Weight difference observed in survivors treated for antitumor activity against P388 Lymphocytic Leukemia system at a dose of 400 mg/kg (Group IV); in short: as §1
[50] = tested on: P388; experiment: Number of Survivors determined for antitumor activity against P388 Lymphocytic Leukemia system on day 5 at a dose of 400 mg/kg (Group II)(6 out of 6)
[51] = tested on: P388; experiment: Weight difference observed in survivors treated for antitumor activity against P388 Lymphocytic Leukemia system at a dose of 800 mg/kg (Group I)
[52] = tested on: P388; experiment: Weight difference observed in survivors treated for antitumor activity against P388 Lymphocytic Leukemia system at a dose of 400 mg/kg (Group III); in short: as §1
[53] = tested on: P388; experiment: Number of Survivors determined for antitumor activity against P388 Lymphocytic Leukemia system on day 5 at a dose of 1600 mg/kg (Group IV)(5 out of 6)
[54] = tested on: P388; experiment: Weight difference observed in survivors treated for antitumor activity against P388 Lymphocytic Leukemia system at a dose of 800 mg/kg (Group IV)
[55] = tested on: P388; experiment: Weight difference observed in survivors treated for antitumor activity against P388 Lymphocytic Leukemia system at a dose of 400 mg/kg (Group I); in short: as §1
[56] = tested on: P388; experiment: Number of Survivors determined for antitumor activity against P388 Lymphocytic Leukemia system on day 5 at a dose of 800 mg/kg (Group I)(6 out of 6)
[57] = tested on: P388; experiment: Number of Survivors determined for antitumor activity against P388 Lymphocytic Leukemia system on day 5 at a dose of 800 mg/kg (Group II)(6 out of 6)
[58] = tested on: P388; experiment: Survival rate of the animals determined for antitumor activity against P388 Lymphocytic Leukemia system at a dose of 200 mg/kg (Group III); in short: as §1

Question: Which results are given for `CC(C)C(O)(C(=O)OCC1=CC[N+]2([O-])CC[C@@H](O)C12)C(C)O` (stereo in doubt; form 3)?
Answer: T-C [1]: -0.1; T/C [2]: 109%; Survivors [3]: 6; T-C [4]: -0.1; Survivors [5]: 6; Survivors [6]: 6; T-C [7]: -1.1; T/C [8]: 100%; T-C [9]: -0.4; T/C [10]: 105%; Survivors [11]: 6; T/C [12]: 107%

Question: What does the source list for `CC(C)[C@](O)(C(=O)OCC1=CC[N+]2([O-])CC[C@@H](O)[C@@H]12)[C@H](C)O` (stereo partly drawn) [INDICINE N-OXIDE]?
Answer: T-C [13]: -5.8; T-C [14]: -2.9; T/C [15]: 160%; T/C [16]: 117%; T/C [17]: 133%; T-C [18]: -3.3; T/C [19]: 120%; T-C [20]: -4.7; T/C [21]: 142%; Survivors [22]: 6; Survivors [23]: 6; Survivors [24]: 6; T/C [25]: 200%; T-C [26]: -0.7; T-C [27]: -2.2; Survivors [28]: 6; T/C [29]: 151%; T/C [30]: 140%; Survivors [31]: 6; Survivors [32]: 6; Survivors [33]: 6; Survivors [34]: 6; T/C [35]: 146%; T/C [36]: 112%; T/C [37]: 191%; Survivors [38]: 6; T-C [39]: -0.5; T-C [40]: -1.6; T-C [41]: -2.9; T/C [42]: 145%; T-C [43]: -3.7; T-C [44]: -1.9; Survivors [45]: 6; Survivors [46]: 5; T/C [47]: 200%; Survivors [48]: 6; T-C [49]: -1.7; Survivors [50]: 6; T-C [51]: -3.2; T-C [52]: -4.3; Survivors [53]: 5; T-C [54]: -2.6; T-C [55]: -1.6; Survivors [56]: 6; Survivors [57]: 6; T/C [58]: 170%
